Measurements of several laboratories.
Compare with care: the assays were run in different laboratories.
Target: Serine/threonine-protein kinase 38 (STK38, Homo sapiens, UniProt Q15208)

Structure (SMILES)	test	system	setting	measurement	value
O=C(Nc1cnc(Oc2ccc(F)cc2)nc1)N1CCc2ncccc2[C@@H]1c1ccc(F)cc1	cell-free assay, competition with immobilised ligand	–	1 µM	remaining binding	91%
Cc1sc(C(=O)NC2COC2)cc1-n1cc(NC(=O)Nc2c(F)cccc2Cl)cn1	enzyme activity, inhibitor	–	10 µM	remaining activity	91.5%
CN([C@@H]1CCc2c(CC(=O)O)c3cc(S(C)(=O)=O)ccc3n2C1)S(=O)(=O)c1ccc(F)cc1	cell-free assay, competition with immobilised ligand	–	1 µM	remaining binding	85%
C[S+]([O-])c1ccc(-c2nc(-c3ccncc3)c(-c3ccc(F)cc3)[nH]2)cc1 (stereo not shown)	cell-free assay	–	0.5 µM	remaining signal	105%
Cn1c2c(c3ccc(Cl)c(Cl)c31)C(C#N)C(C)(C)NC2=O (stereo not shown)	thermal stability, DSF	–	10 µM	ΔTm	0.1 °C
Cc1ccc(C(=O)Nc2ccc(CN3CCN(C)CC3)c(C(F)(F)F)c2)cc1C#Cc1cnc2cccnn12	enzyme activity, inhibitor	–	23.5 nM	remaining activity	78%
Cn1c2c(Cl)c(Cl)ccc2c2cn[nH]c(=O)c21	thermal stability, DSF	–	10 µM	ΔTm	0 °C
c1nc2c(Nc3ccc4c(c3)OCCO4)nc(Nc3ccc4c(c3)OCCO4)nc2[nH]1	enzyme activity, inhibitor	–	10 µM	activity vs control	73%
Cn1c2c(Cl)c(Cl)ccc2c2cc[nH]c(=O)c21	thermal stability, DSF	–	10 µM	ΔTm	0 °C
CCN1CCN(Cc2ccc(NC(=O)c3ccc(C)c(Oc4ccnc5[nH]ccc45)c3)cc2C(F)(F)F)CC1	target engagement in cells, inhibitor, chemoproteomics	A-375	50 nM	inhibition	-11.4%
c1ccc(N2CCN(Cc3nc4ccccc4[nH]3)CC2)nc1	binding, competition with immobilised ligand	–	1 µM	remaining binding	89%
N#CC1c2c([nH]c3c(Cl)c(Cl)ccc23)C(=O)NC12CCCCC2 (racemic)	thermal stability, DSF	–	10 µM	ΔTm	0.6 °C
NS(=O)(=O)c1cc(NC(=O)C2(c3ccccc3Cl)CC2)ccc1Oc1cccc(Cl)c1	cell-free assay, competition with immobilised ligand	–	1 µM	remaining binding	81%
O=C(Nc1cnn(-c2csc(C(=O)NC3COC3)c2)c1)Nc1c(F)cccc1Cl	enzyme activity, inhibitor	–	5 µM	remaining activity	95.5%
CCC1(CC)NC(=O)c2c(c3ccc(Cl)c(Cl)c3n2C)C1C#N (stereo not shown)	thermal stability, DSF	–	10 µM	ΔTm	1.1 °C
Nc1ncnc2occ(-c3ccc(NC(=O)Nc4cc(C(F)(F)F)ccc4F)cc3)c12	cell-free assay, inhibitor	–	20 µM	remaining signal	31%
O=C1NC(=O)c2cc(Nc3ccc(F)cc3)c(Nc3ccc(F)cc3)cc21	cell-free assay	–	0.5 µM	remaining signal	85.5%
CCN1CCN(Cc2ccc(NC(=O)c3ccc(C)c(/C=C/c4cnc5[nH]ccc5c4OC)c3)cc2C(F)(F)F)CC1	target engagement in cells, inhibitor, chemoproteomics	A-375	0.5 µM	inhibition	-0.843%
CCCOc1ccc([C@@H]2[C@@H](C(=O)O)[C@H](c3ccc4c(c3)OCO4)CN2CC(=O)Nc2c(CC)cccc2CC)cc1	cell-free assay, competition with immobilised ligand	–	1 µM	remaining binding	83%
